The results in this text go back to ChEMBL document CHEMBL1123589, “Phenylpiperazine-based radiopharmaceuticals for brain imaging. 3. Synthesis and evaluation of radioiodinated 1-alkyl-4-phenylpiperazines” (J Med Chem, 1987).

Holding throughout (settings): in vivo
In series [1] the test system is Rattus norvegicus. Nature of the series: The biodistribution of the [125I]-labeled compound in rats after intravenous injection was evaluated in muscle at 4.00 hrs; value ranges from 0.03-0.04 (ID.kg/g). Type of series: ADME, organism-based, Muscle tissue. The gist of the method:
(§1)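 Male Sprague-Dawley rats (250–300 g) under ether anesthesia given iv 0.1 mL saline containing 10–15 μCi of NCA ¹²⁵I-labeled agent (chloramine-T iodination, HPLC-purified). Groups of 3 killed at 0.25, 1 and 4 h. Blood and tissues excised, weighed and γ-counted. Values are mean (range) of % injected dose × body mass (kg) per gram of tissue.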

Series [2] has as its system Rattus norvegicus. Kind of series: The biodistribution of the [125I]-labeled compound in rats after intravenous injection was evaluated in blood at 0.25 hrs (ID.kg/g). Type of series: ADME, organism-based. The gist of the method:
(§2)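 Male Sprague-Dawley rats (250–300 g) under ether anesthesia were given an iv injection of no-carrier-added 125I-labelled agent (10–15 μCi in 0.1 mL saline). The agent was iodinated with chloramine-T in acetate buffer and purified by C-18 HPLC. Groups of N = 3 were killed at 0.25, 1 and 4 h. Blood and tissues were weighed and γ-counted. Values are % ID·kg/g, mean (range).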

Series [3] deals with Canis familiaris. Kind of series: The biodistribution of the [131I]-labeled compound in dog (mass= 5.7 kg), 2 hr after intravenous injection was evaluated in blood (ID.kg/g). It counts as ADME, organism-based, Canis lupus familiaris. The gist of the method:
(§3)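 One female dog (5.7 kg) premedicated im with acepromazine maleate, then anesthetized iv with sodium nembutal/saline (1:1). Given 1.0 mCi iv of ¹³¹I-labeled agent. Killed 2 h post-dose with iv nembutal. Tissues excised, weighed and counted; blood, fat and muscle masses estimated as 7.5%, 27.5% and 40% of body weight. Expressed as % ID/organ and % ID·kg/g.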

Series [4] deals with Rattus norvegicus. Nature of the series: The biodistribution of the [125I]-labeled compound in rats after intravenous injection was evaluated in thyroid at 4.00 hrs; value ranges from 4.85-5.46 (ID.kg/g). Type of series: ADME, organism-based, Thyroid gland. An outline of the steps: as §1
Series [5] concerns Rattus norvegicus. Kind of series: The biodistribution of the [125I]-labeled compound in rats after intravenous injection was evaluated in liver at 4.00 hrs; value ranges from 0.40-0.52 (ID.kg/g). Type of series: ADME, organism-based. An outline of the steps: (§4)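 Male Sprague-Dawley rats (250–300 g), under ether anesthesia, given 10–15 μCi of the NCA ¹²⁵I-labeled agent iv in 0.1 mL saline. Groups of N = 3 were killed at 0.25, 1 or 4 h. Blood and tissues were removed, weighed and counted in a γ-well scintillation counter. Values are mean % ID·kg/g (range).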

Series [6] concerns Rattus norvegicus. Nature of the series: The biodistribution of the [125I]-labeled compound in rats after intravenous injection was evaluated in adrenal at 1.00 hrs; value ranges from 0.80-1.14 (ID.kg/g). It counts as ADME, organism-based. An outline of the steps: as §2
The subject of series [7] is Rattus norvegicus. Nature of the series: The biodistribution of the [125I]-labeled compound in rats after intravenous injection was evaluated in blood at 1.00 hrs (ID.kg/g). It counts as ADME, organism-based. An outline of the steps: as §2
Series [8] concerns Rattus norvegicus. Nature of the series: The biodistribution of the [125I]-labeled compound in rats after intravenous injection was evaluated in kidney at 0.25 hr; value ranges from 0.48-0.58 (ID.kg/g). Type of series: ADME, organism-based. An outline of the steps:
as §4

For series [9], the system named is Rattus norvegicus. Kind of series: The biodistribution of the [125I]-labeled compound in rats after intravenous injection was evaluated in kidney at 1.00 hrs; value ranges from 0.52-0.61 (ID.kg/g). It counts as ADME, organism-based. An outline of the steps:
as §4

Series [10] deals with Canis familiaris. Nature of the series: The biodistribution of the [131I]-labeled compound in dog (mass= 5.7 kg), 2 hr after intravenous injection was evaluated in adrenal (ID.kg/g). It counts as ADME, organism-based, Canis lupus familiaris. An outline of the steps:
as §3

The test system of series [11] is Canis familiaris. Nature of the series: The biodistribution of the [131I]-labeled compound in dog (mass= 5.7 kg), 2 hr after intravenous injection was evaluated in fat (ID.kg/g). It counts as ADME, organism-based, Canis lupus familiaris, Adipose tissue. The gist of the method:
as §3

The test system of series [12] is Rattus norvegicus. Kind of series: The biodistribution of the [125I]-labeled compound in rats after intravenous injection was evaluated in muscle at 0.25 hrs (ID.kg/g). Type of series: ADME, organism-based, Muscle tissue. An outline of the steps:
as §1

Series [13] relates to Canis familiaris. Nature of the series: The biodistribution of the [131I]-labeled compound in dog (mass= 5.7 kg), 2 hr after intravenous injection was evaluated in kidney (ID.kg/g). Type of series: ADME, organism-based, Canis lupus familiaris. The gist of the method: as §3
In series [14] the test system is Rattus norvegicus. Nature of the series: The biodistribution of the [125I]-labeled compound in rats after intravenous injection was evaluated in heart at 1.00 hrs; value ranges from 0.26-0.37 (ID.kg/g). Type of series: ADME, organism-based. An outline of the steps: as §4

Each structure is given as a SMILES string. Where “and” joins values, the source holds several entries; their conditions need not be identical. Equal entries are not always repeated.

For the molecule `CCCCN1CCN(c2ccc(I)cc2)CC1`, the Biodistribution is 0.04% in the series with Rattus norvegicus [1]; 0.01 % ID·kg/g in the series on Rattus norvegicus [2]; 1.072% and 0.148% with Canis familiaris [3]; 5.46% in the series with Rattus norvegicus [4]; 0.52% in the series on Rattus norvegicus [5]; 1.14% with Rattus norvegicus [6]. The Biodistribution with Rattus norvegicus [7] is 0.01 % ID·kg/g; with Rattus norvegicus [8], 0.58%; in the series on Rattus norvegicus [9] it was 0.61%; in the series with Canis familiaris [10] it was 0.121% and 0.633%; in the series on Canis familiaris [11] it was 9.41% and 0.034%; with Rattus norvegicus [12] it was 0.03 % ID·kg/g. Further, the Biodistribution is reported as 0.182% in the series on Canis familiaris [13] and 0.37% in the series with Rattus norvegicus [14].
